In brackets after ≈: the same amount, converted by molar mass. Where only a bound is given, the exact number is not on record here.

Holding throughout (type): functional
In experiment [1] the test system is Mycobacterium avium. In words: Antitubercular activity against Mycobacterium avium CNCTC My 330/88 assessed as inhibition of bacterial growth measured after 21 days of incubation by Sulas semisynthetic medium based assay. As to conditions: CNCTC My 330/88, 504 h, time 21 day. The method in brief: (§1)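 M. avium was tested by the micromethod in Sula's semisynthetic medium. Compounds in DMSO at 1000 to 0.5 μmol/L. Incubation at 37 °C, read at 14 and 21 days. MIC is the lowest concentration giving >99% growth inhibition.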

The subject of experiment [2] is Mycobacterium avium. In words: Antitubercular activity against Mycobacterium avium CNCTC My 330/88 assessed as inhibition of bacterial growth measured after 14 days of incubation by Sulas semisynthetic medium based assay. As to conditions: CNCTC My 330/88, 336 h, time 14 day. The method in brief:
as §1

For experiment [3], the system named is Mycobacterium kansasii. In words: Antitubercular activity against Mycobacterium kansasii CNCTC My 235/80 assessed as inhibition of bacterial growth measured after 14 days of incubation by Sulas semisynthetic medium based assay. As to conditions: CNCTC My 235/80, 336 h, time 14 day. The method in brief: (§2)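 Micromethod in Sula's semisynthetic medium. MIC is the lowest concentration inhibiting >99% of the mycobacterial population. Isoniazid was the standard.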

Experiment [4] relates to Mycobacterium tuberculosis. Briefly: Antitubercular activity against Mycobacterium tuberculosis CNCTC My 331/88 (H37Rv) assessed as inhibition of bacterial growth measured after 21 days of incubation by Sulas semisynthetic medium based assay. Conditions: 504 h, time 21 day. The method in brief: (§3)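 Micromethod MIC in Sula's semisynthetic medium. MIC is the lowest concentration inhibiting >99% of the mycobacterial population. Isoniazid was the standard drug.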

The test system of experiment [5] is Mycobacterium kansasii. In words: Antitubercular activity against Mycobacterium kansasii CNCTC My 235/80 assessed as inhibition of bacterial growth measured after 21 days of incubation by Sulas semisynthetic medium based assay. Conditions: CNCTC My 235/80, 504 h, time 21 day. The method in brief:
as §2

Experiment [6] has as its system Mycobacterium tuberculosis. Briefly: Antitubercular activity against Mycobacterium tuberculosis CNCTC My 331/88 (H37Rv) assessed as inhibition of bacterial growth measured after 14 days of incubation by Sulas semisynthetic medium based assay. As to conditions: 336 h, time 14 day. The method in brief:
as §3

Experiment [7] has as its system Mycobacterium kansasii. In words: Antitubercular activity against Mycobacterium kansasii CNCTC My 235/80 assessed as inhibition of bacterial growth measured after 7 days of incubation by Sulas semisynthetic medium based assay. Conditions: CNCTC My 235/80, 168 h, time 7 day. The method in brief:
as §2

Take `Cn1c(N2CCOCC2)nc2ncn(Cc3ccc4ccccc4c3)c2c1=O`: the MIC99 in experiment [1] was more than 500 µM; in experiment [2] it was more than 500 µM; in experiment [3] it was more than 500 µM; in experiment [4], 64 µM (≈ 24 µg/mL); in experiment [5], more than 500 µM; in experiment [6], 32 µM (≈ 12 µg/mL).

Regarding `O=c1[nH]c(N2CCOCC2)nc2ncn(-c3cccc4c3sc3ccccc34)c12`, the MIC99 in experiment [1], in experiment [2], in experiment [3], in experiment [4], in experiment [7] and in experiment [5] was more than 250 µM each time. In experiment [6], the MIC99 was more than 250 µM.

On to `Oc1nc(N2CCOCC2)nc2ncn(Cc3ccccc3)c12`, for which the MIC99 in experiment [1], in experiment [2], in experiment [3], in experiment [4], in experiment [7] and in experiment [5] was more than 500 µM each time. For the same compound, the MIC99 in experiment [6] is more than 500 µM.

As for `COCCN(C)c1nc2ncn(Cc3ccc4ccccc4c3)c2c(=O)[nH]1`, the MIC99 in experiment [1], in experiment [2], in experiment [3], in experiment [4], in experiment [7] and in experiment [5] was more than 500 µM throughout. For the same compound, the MIC99 in experiment [6] was more than 500 µM.

With `O=c1[nH]c(N2CCOCC2)nc2ncn(Cc3cccc4ccccc34)c12`, the MIC99 in experiment [1], in experiment [2], in experiment [3], in experiment [4], in experiment [7] and in experiment [5] was more than 500 µM throughout. Moreover, the MIC99 in experiment [6] was more than 500 µM.

With `O=c1[nH]c(N2CCCC2)nc2ncn(Cc3ccc4ccccc4c3)c12`, the MIC99 in experiment [1] was more than 500 µM; in experiment [2] it was more than 500 µM; in experiment [3], more than 500 µM; in experiment [4], 16 µM (≈ 5.53 µg/mL); in experiment [7] it was more than 500 µM; in experiment [5], more than 500 µM. In addition, in experiment [6], the MIC99 amounted to 8 µM (≈ 2.76 µg/mL).

With `O=c1[nH]c(N2CCOCC2)nc2c1ncn2Cc1ccc(Cl)cc1`, the MIC99 in experiment [1], in experiment [2], in experiment [3], in experiment [4], in experiment [7] and in experiment [5] was more than 500 µM in each case. The MIC99 in experiment [6] is more than 500 µM.

Turning to `COc1cccc(Cn2cnc3c(=O)[nH]c(N4CCOCC4)nc32)c1`, the MIC99 in experiment [1], in experiment [2], in experiment [3], in experiment [4], in experiment [7] and in experiment [5] was more than 500 µM each time. Also, the MIC99 in experiment [6] is more than 500 µM.

In the case of `COc1ccc(Cn2cnc3c(=O)[nH]c(N4CCOCC4)nc32)cc1`, the MIC99 in experiment [1], in experiment [2], in experiment [3], in experiment [4], in experiment [7] and in experiment [5] was more than 500 µM each time. Further, the MIC99 in experiment [6] was more than 500 µM.

On to `COc1ccc(Cn2cnc3nc(N4CCOCC4)[nH]c(=O)c32)cc1`, for which the MIC99 in experiment [1] was more than 500 µM; in experiment [2], more than 500 µM; in experiment [3] it was more than 500 µM; in experiment [4], 64 µM (≈ 21.8 µg/mL); in experiment [5], more than 500 µM; in experiment [6] it was 32 µM (≈ 10.9 µg/mL).

Consider `O=c1[nH]c(N2CCOCC2)nc2ncn(-c3ccsc3)c12`, for which the MIC99 in experiment [1], in experiment [2], in experiment [3], in experiment [4], in experiment [7] and in experiment [6] was more than 500 µM in each case.

As for `COc1cccc(Cn2cnc3nc(N4CCOCC4)[nH]c(=O)c32)c1`, the MIC99 in experiment [1] is more than 500 µM; in experiment [3], more than 500 µM; in experiment [4], more than 500 µM; in experiment [7] it was more than 500 µM; in experiment [5], more than 500 µM; in experiment [6], 500 µM (≈ 171 µg/mL).

Source of the values: ChEMBL document CHEMBL5620421, “2,6-Disubstituted 7-(naphthalen-2-ylmethyl)-7H-purines as a new class of potent antitubercular agents inhibiting DprE1” (Eur J Med Chem, 2023).
